Runt-SMMHC FRET = inhibitors of RUNX1 Runt–CBFb-SMMHC binding, primary screen, biochemical, FRET, Cerulean-Runt, Venus-CBFb-SMMHC, uHTS; Runt-related transcription factor 1 (Homo sapiens) + Core-binding factor subunit beta …; Cerulean-Runt/Venus-CBFb-SMMHC FRET ratio 530/480, 1 h; inhibition, % at 20 µM; actives 0.74% (n = 220,000);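 active means mean inhibition across duplicate retests at 20 µM reaching about 50%, limit read from the data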;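 further: 0% = DMSO wells and 100% = wells with excess untagged CBFb-SMMHC; inhibitors lower the FRET ratio by blocking Runt binding to CBFb-SMMHC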
Efa HMGR inh = inhibitors of E. faecalis class II HMGR, primary screen, biochemical, Enterococcus faecalis | inhibition, % at 10 µM | purified E. faecalis HMGR, NADPH absorbance 340 nm kinetic | AID 1066, 2008 | actives 0.41% (n = 190,000);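 active means inhibition above a set limit, the median over all tested compounds plus 3 SD, cut at about 9.5% in these data; inconclusive means no clear call, values can overlap the other calls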;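 further: enzyme runs in reverse so mevalonate oxidation gives rising NADPH absorbance; 0% = complete reaction with DMSO and 100% = background rate lacking mevalonate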
PHOSPHO1 inh = PubChem AID 1565; Phosphoethanolamine/phosphocholine phosphatase (Homo sapiens), Q8TCT1; recombinant PHOSPHO1, absorbance phosphatase assay; inhibition, % at 13.3 µM; actives 1.1% (n = 290,000); in the data active means inhibition above about 60%
Target sequence (Q8TCT1 whole entry, looked up): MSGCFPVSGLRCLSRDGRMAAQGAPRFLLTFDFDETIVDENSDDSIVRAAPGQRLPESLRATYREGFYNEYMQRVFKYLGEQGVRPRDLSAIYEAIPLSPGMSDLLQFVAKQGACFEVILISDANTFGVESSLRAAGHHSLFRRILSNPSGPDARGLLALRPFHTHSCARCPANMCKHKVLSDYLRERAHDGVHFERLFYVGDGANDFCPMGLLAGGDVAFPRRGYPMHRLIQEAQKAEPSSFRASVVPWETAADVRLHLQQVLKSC
Runt-CBFb FRET = inhibitors of RUNX1 Runt–CBFb binding, primary screen, biochemical, FRET, Cerulean-Runt, Venus-CBFb, uHTS | inhibition, % at 20 µM | Runt-related transcription factor 1 (Homo sapiens) + Core-binding factor subunit beta … | Cerulean-Runt/Venus-CBFb FRET ratio 530/480, 1 h | actives 0.46% (n = 220,000);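 active means inhibition over about 50% at 20 µM in the single-dose screen, limit read from the data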;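 further: 0% = DMSO wells and 100% = excess unlabeled CBFb competitor control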
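Assay system: Cerulean-tagged RUNX1 Runt domain (FRET donor) fusion protein / Amount: 100 nM each of Venus-CBFb and Cerulean-Runt domain / Medium: Tris buffer pH 7.5 with salts and BSA / Also added: Venus-CBFb 100 nM / Schedule: 1 h complex formation plus 1 h compound treatment, room temperature / Signal: FRET fluorescence / Read-out: loss of energy transfer signal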
RanGTP-Impb inh = inhibitors of RanGTP-importin-beta interaction, primary screen, biochemical, FRET, CFP-Ran, YFP-importin-beta, homogeneous; actives 1.1% (n = 300,000); AID 2216, 2009; cell-free CFP-Ran/YFP-importin-beta FRET ratio; Ran GTPase (GTP-bound) - importin-beta complex; inhibition, % (no concentration beside the values);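 active means more than half of the replicate wells show a fall in the fluorescence ratio signal beyond about 16%, limit read from the data, passing the limit was not always enough; inconclusive means exactly half of the replicate wells pass the set limit; inactive means fewer than half of replicates pass the limit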;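 further: 0% = DMSO wells and 100% = Ran loaded with GDP instead of GTP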
Wee1 degr inh = Wee1 degradation inhibitors, primary screen, cell-based, HeLa, Wee1K328M-luciferase, luminescence; Wee1-like protein kinase (Homo sapiens), P30291; HeLa Luc-Wee1K328M stability; 100% = proteasome inhibitor MG132 effect; reporter increase, % at 5 µM; actives 1.2% (n = 220,000);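 active means activation above the mean of all tested compounds plus 3 SD, set per screening run, cut at about 8.8% in these data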;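 further: cells exposed to compound for 20 h before luminescence read; 0% = DMSO alone and 100% = MG132 at 30 µM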
* = called active by the depositor; ? = inconclusive; nt = no result given. This is a sample that favours compounds with a hit; in the whole collection about 3.4% have one here.

SMILES	Runt-SMMHC FRET	Efa HMGR inh	PHOSPHO1 inh	Runt-CBFb FRET	RanGTP-Impb inh	Wee1 degr inh
Cc1ccc2nc(NCCCN3CCOCC3)c(C=NCCCN3CCOCC3)c(=O)n2c1	66*	-5	6	76*	39*	-2
Cc1ccc(N=c2ssnc2Cl)cc1	37	-5	101*	34	-4	-2
COc1cc(Cl)c(C)cc1NC(=O)COC(=O)c1cnc(C)cn1	-64	-3	7	-1	2	-4
CN(C)C(=O)CSc1cccc2cccnc12	1	-1	71*	2	-2	-1
CC(C)N1C(=O)c2ccccc2N(Cc2ccccc2)S1(=O)=O	1	nt	-12	-2	-1	10*
COCCCNC(=S)N1CCCN(c2nc3c(C)c(C)ccc3cc2C#N)CC1	nt	0	-6	nt	43*	4
Cc1ccc(Nc2cc(C)nc3nnnn23)cc1	0	-5	16	-2	0	1
O=C(Nc1ccc(NC(=O)C2CCCCC2)nc1)c1ccccn1	-3	-8	63*	-3	4	0
Clc1ccc(/C=N/c2c(-c3ccco3)nc3ccccn23)cc1	-44	-7	9	-4	3	-2
CC(C)CCN1CCC(n2nccc2NC(=O)c2ccc3c(c2)OCO3)CC1	nt	nt	45	nt	0	nt
Cc1cccc2nc(COc3ccc4ccccc4c3Br)cn12	-3	nt	24	-2	-3	11*
CCNc1nc(N)c(C(=O)c2ccc(Cl)s2)s1	-6	-3	15	-4	3	10*
Cn1c(=O)c2c(nc3n2CCCN3CCc2ccccc2)n(C)c1=O	nt	nt	49	nt	1	nt
O=C1CC(NCc2ccc3c(c2)OCO3)C(=O)N1Cc1ccc2c(c1)OCO2 (centres undefined)	4	0	10	2	nt	0
O=C(NN=C1C2CC3CC(C2)CC1C3)c1cccs1	-6	-4	4	1	3	9.5*
Cc1ccc(NS(=O)(=O)c2cc(-c3n[nH]c(=O)c4ccccc34)ccc2C)cc1	-7	0	-5	-6	6	1
O=C(CN1C(=O)COc2ccc(Cl)cc21)Nc1ccc2c(c1)OCCO2	0	-6	5	2	6	-2
Cc1cccn2c(=O)c3cc(C(=O)NC4CCCCC4)n(C)c3nc12	nt	nt	45	nt	0	nt
COc1ccccc1NC(=S)NCc1ccco1	1	2	62*	13	2	-2
Cc1ccc(C)c2[nH]c(=O)c(CN(Cc3nnnn3C3CCCCC3)CC3CCCO3)cc12 (centres undefined)	-3	-5	17	1	-2	9.8*
COc1ccc(C(CNC(=O)CCNS(=O)(=O)c2ccc(C)cc2)N2CCOCC2)cc1 (centres undefined)	nt	nt	nt	nt	4	nt
CN1Cc2c(N3CCOCC3)nc(SCCC#N)c(C#N)c2CC1(C)C	30	nt	24	46	10	3
CCCCOc1ccc(/C=N/NC(=O)c2nnn(-c3nonc3N)c2CN2CCCCCC2)cc1	nt	nt	nt	nt	28*	nt
COc1ccc(Cc2nn3c(Cn4nnc5ccccc54)nnc3s2)cc1	9	-6	69*	24	-1	2
CNS(=O)(=O)c1ccc2c3c(cccc13)C(=O)N2C	nt	nt	39	nt	5	nt
SMILES	Runt-SMMHC FRET	Efa HMGR inh	PHOSPHO1 inh	Runt-CBFb FRET	RanGTP-Impb inh	Wee1 degr inh
CCn1nc(NC(=O)COC)c2cc3cccc(C)c3nc21	nt	nt	-12	nt	44*	nt
Cc1nnc(SCc2nnc(-c3cccs3)o2)s1	-2	3	7	1	175*	-1
O=C(CCCSc1ccccc1)Nc1cccc(CO)c1	nt	nt	-13	nt	2	nt
O=C(NC(Cc1ccccc1)C(=O)Oc1ccc2c(C(F)(F)F)cc(=O)oc2c1)OCc1ccccc1 (centres undefined)	81*	-1	10	3	37*	2
Cc1[nH]c2ccc(-c3nnc(SCC(=O)c4ccccc4F)o3)cc2c1C	-8	0	88*	-2	-4	-2
CC(=O)C1=C(C)OC(N)=C(C#N)C1c1ccncc1 (centres undefined)	-2	-3	-14	1	6	-3
CCCn1cc(CN2CCC(n3nccc3NC(=O)CCOc3ccccc3)CC2)c(C)n1	nt	nt	29	nt	1	nt
COc1ccc(Cl)cc1NC(=O)C1CCCN(c2ncnc3c2nc2n3CCCCC2)C1 (centres undefined)	nt	nt	-18	nt	3	nt
Cc1ccc(/C=C/C(=O)O)cc1S(=O)(=O)NCCCO	0	22*	29	0	5	-2
O=C(O)CCNC(=O)CCCn1nnc2ccccc2c1=O	-5	nt	-10	0	?	9.5*
Cn1c2ccccc2c(=O)c2ccc(C#Cc3ccccn3)cc21	nt	nt	4	nt	97*	nt
N#C/C(=C\c1ccncc1)c1nc2c(s1)CCCC2	87*	-6	16	22	?	0
COc1cccc(NC2=CC(=O)CC(C)(C)C2)c1	2	0	20	0	10	-2
Cc1ccc(C2CC(=O)N3CN(c4ccc(Br)cc4)CSC3=C2C#N)o1 (centres undefined)	17	-10	93*	15	4	1
CCOC(=O)c1c(NC(=O)c2ccc(S(=O)(=O)N(C)CC3CCCO3)cc2)sc2c1CCN(C)C2 (centres undefined)	nt	nt	33	nt	2	nt
O=C(COC(=O)c1cnccn1)NCc1ccc(Cl)cc1	3	-1	0	0	4	-2
CC(C)C(=O)N1CCN(c2ccccc2NC(=O)c2cccc3ccccc23)CC1	nt	nt	25	nt	0	nt
COCCCNC(=O)c1ccc2nc3ccccc3c(=O)n2c1	48	-4	35	15	6	7
Cc1nc(N2CCOCC2)nc(Oc2ccccc2)c1[N+](=O)[O-]	-2	nt	-3	-1	2	9.2*
O=C1NCCn2ccc(=O)cc21	-1	nt	20	0	3	13*
CCN(CC)c1ccc2cc(C(N)=O)c(=N)oc2c1	92*	-2	-17	20	151*	8
COc1ccc(CN2C(=O)[C@@H]3C(c4ccccc4Cl)=NO[C@@H]3C2=O)cc1	-8	11*	2	1	0	-2
Cn1cccc1CC(=O)NNC(=S)NC(=O)c1ccc(F)cc1	-4	nt	92*	11	5	-4
COc1ccccc1N1CCN(CC(O)COc2c(OC)cccc2OC)CC1 (centres undefined)	1	-3	18	-1	24*	1
COc1c(O)c(=O)n2c3ccccc3c3ccnc1c32	nt	nt	nt	nt	-5	nt
CC(C)n1c(=N)c(C(=O)NCCc2ccccc2)cc2c(=O)n3ccccc3nc21	-21	-6	63*	11	174*	3
Cc1ccc(CNc2nc(C)cs2)cc1	nt	nt	40	nt	9	nt

Screens deposited in PubChem by several laboratories.
